Measured values as given in ChEMBL document CHEMBL3797186, “Single Residue Substitutions That Confer Voltage-Gated Sodium Ion Channel Subtype Selectivity in the NaV1.7 Inhibitory Peptide GpTx-1” (J Med Chem, 2016).
Positions of bridges follow the written chain, without caps; N, C: chain ends. Non-standard residues stand in square brackets, D forms with d. Residues, ends and D or L forms follow the SMILES beside them. Lys(Me2) = CN(C)CCCC[C@H](N)C(=O)O

Columns and labels:
Type in all cases: cell-based
[1] = target: T1, Sodium channel protein type 5 subunit alpha (Homo sapiens, UniProt Q14524); assay: Inhibition of human Nav1.5 expressed in HEK293 cells by whole cell patch clamp electrophysiology method
T1 sequence (Q14524 whole entry): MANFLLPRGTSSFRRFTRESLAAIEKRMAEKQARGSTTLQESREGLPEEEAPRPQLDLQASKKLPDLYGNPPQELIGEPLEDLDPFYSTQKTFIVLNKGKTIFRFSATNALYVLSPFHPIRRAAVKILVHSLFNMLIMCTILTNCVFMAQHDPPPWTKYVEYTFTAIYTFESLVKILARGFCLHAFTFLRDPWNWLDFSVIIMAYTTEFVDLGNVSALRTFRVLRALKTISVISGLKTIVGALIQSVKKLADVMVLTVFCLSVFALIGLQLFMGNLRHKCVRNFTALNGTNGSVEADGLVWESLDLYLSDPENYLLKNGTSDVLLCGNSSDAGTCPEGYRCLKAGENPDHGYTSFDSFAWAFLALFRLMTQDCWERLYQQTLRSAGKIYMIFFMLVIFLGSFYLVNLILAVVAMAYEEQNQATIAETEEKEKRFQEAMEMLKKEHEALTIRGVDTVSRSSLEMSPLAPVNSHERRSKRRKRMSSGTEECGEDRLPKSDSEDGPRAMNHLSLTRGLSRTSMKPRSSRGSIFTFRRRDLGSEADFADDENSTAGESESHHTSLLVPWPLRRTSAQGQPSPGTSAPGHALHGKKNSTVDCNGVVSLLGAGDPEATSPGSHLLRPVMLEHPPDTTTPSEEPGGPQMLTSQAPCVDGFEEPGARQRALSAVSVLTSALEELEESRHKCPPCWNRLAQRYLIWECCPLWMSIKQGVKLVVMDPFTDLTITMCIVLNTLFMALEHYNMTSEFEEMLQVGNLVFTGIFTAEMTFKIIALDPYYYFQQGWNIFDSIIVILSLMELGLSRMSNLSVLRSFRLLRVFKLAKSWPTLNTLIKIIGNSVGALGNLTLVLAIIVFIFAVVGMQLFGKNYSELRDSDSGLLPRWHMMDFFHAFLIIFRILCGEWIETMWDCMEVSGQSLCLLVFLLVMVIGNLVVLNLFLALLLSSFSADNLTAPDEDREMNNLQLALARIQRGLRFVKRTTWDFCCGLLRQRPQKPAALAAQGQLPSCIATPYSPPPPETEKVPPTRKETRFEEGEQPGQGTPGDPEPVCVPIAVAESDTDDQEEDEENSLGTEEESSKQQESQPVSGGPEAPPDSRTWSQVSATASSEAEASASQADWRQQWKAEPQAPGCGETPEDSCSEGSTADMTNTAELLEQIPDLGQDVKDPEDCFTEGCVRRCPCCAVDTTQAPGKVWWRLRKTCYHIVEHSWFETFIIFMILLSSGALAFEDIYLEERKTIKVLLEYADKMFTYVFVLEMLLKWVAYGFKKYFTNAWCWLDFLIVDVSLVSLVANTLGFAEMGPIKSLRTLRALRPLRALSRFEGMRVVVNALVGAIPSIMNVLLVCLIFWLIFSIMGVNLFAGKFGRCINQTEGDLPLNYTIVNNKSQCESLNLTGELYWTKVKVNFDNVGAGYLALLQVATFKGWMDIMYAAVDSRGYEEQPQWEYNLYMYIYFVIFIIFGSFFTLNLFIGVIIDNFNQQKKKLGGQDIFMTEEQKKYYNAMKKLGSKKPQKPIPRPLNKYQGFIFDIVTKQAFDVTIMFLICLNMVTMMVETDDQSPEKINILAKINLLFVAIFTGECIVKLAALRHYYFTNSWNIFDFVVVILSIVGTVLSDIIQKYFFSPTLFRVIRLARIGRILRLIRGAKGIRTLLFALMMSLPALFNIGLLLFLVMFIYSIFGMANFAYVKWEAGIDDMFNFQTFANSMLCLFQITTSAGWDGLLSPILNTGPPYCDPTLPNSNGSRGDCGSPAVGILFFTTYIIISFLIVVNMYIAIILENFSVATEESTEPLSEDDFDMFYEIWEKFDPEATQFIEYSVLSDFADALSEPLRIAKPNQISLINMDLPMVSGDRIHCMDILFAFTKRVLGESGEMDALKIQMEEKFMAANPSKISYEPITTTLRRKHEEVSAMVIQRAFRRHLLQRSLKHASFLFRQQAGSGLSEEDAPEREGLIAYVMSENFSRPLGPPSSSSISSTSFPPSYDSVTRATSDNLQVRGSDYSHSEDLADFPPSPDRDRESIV
Method in brief: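 Stable HEK293 line expressing human NaV1.5, recorded on the PatchXpress 7000A. Percent inhibition versus concentration was pooled from at least 10 cells, with two to three points per concentration. The pooled set was fitted with a four-parameter Hill equation to give a single IC50 curve.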

[2] = target: T1, Sodium channel protein type 5 subunit alpha; assay: Inhibition of human Nav1.5 expressed in HEK293 cells assessed as inward peak current by ion-works quattro patch clamp electrophysiology method
Method in brief: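 Stable HEK293 line expressing human NaV1.5, recorded by population patch clamp on the IonWorks Quattro.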

[3] = target: Sodium channel protein type 9 subunit alpha (Homo sapiens, UniProt Q15858); assay: Inhibition of human Nav1.7 expressed in HEK293 cells assessed as inward peak current by ion-works quattro patch clamp electrophysiology method
Chain of Sodium channel protein type 9 subunit alpha (Q15858 whole entry): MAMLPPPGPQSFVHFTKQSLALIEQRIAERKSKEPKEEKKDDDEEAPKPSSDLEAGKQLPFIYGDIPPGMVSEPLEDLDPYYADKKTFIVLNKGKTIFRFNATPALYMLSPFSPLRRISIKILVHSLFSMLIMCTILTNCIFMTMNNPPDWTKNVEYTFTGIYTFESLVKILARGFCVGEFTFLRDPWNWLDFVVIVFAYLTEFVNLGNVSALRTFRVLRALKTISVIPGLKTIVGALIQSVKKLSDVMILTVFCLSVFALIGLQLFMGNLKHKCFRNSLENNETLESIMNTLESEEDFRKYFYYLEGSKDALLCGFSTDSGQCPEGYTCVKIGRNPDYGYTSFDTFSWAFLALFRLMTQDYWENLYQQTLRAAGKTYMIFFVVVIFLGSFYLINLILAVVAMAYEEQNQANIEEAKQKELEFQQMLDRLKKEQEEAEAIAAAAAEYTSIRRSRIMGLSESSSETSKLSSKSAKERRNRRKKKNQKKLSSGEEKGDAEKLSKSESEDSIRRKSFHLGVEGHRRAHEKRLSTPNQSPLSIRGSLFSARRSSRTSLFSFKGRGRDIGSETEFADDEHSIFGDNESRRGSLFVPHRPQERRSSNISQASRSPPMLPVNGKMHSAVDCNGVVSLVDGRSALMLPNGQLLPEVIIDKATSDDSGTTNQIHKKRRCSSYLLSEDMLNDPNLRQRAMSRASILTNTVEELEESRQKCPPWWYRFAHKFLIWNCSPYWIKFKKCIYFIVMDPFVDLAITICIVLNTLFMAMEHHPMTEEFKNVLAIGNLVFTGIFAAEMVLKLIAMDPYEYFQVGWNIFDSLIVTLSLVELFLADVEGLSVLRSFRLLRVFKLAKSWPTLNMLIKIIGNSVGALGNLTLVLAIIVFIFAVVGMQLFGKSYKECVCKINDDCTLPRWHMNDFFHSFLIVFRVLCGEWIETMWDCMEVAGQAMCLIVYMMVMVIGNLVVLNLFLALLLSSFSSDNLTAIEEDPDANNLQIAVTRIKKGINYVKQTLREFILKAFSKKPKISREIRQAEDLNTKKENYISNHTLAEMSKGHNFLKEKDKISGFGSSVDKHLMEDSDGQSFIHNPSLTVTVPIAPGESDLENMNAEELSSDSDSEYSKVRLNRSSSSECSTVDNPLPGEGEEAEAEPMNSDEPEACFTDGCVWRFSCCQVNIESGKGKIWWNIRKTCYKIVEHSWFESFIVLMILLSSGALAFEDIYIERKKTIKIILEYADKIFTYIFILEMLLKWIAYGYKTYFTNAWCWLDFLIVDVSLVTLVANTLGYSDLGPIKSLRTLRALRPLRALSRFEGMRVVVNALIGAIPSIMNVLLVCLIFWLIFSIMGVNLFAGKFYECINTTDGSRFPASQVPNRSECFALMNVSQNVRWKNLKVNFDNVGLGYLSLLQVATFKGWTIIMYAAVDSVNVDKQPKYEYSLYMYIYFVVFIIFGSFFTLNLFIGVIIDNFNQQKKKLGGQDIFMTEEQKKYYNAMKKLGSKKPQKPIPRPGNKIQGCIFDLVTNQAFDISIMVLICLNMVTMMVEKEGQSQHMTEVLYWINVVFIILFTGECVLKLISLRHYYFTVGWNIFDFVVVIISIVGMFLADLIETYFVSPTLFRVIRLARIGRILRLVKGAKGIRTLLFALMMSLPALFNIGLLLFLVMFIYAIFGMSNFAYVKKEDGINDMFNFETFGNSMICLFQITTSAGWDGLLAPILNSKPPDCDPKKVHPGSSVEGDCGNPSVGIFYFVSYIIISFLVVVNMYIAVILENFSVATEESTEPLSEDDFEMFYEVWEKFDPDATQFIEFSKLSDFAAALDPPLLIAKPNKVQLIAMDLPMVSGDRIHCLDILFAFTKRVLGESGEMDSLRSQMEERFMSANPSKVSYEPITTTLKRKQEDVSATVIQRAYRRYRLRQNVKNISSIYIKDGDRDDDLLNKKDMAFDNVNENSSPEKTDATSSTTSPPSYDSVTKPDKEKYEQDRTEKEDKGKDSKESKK

Structure (SMILES) | IC50 [1] | IC50 [2] | IC50 [3]
CC[C@H](C)[C@@H]1NC(=O)[C@@H]2CSSC[C@@H]3NC(=O)[C@H](C(C)C)NC(=O)[C@H](CC(C)C)NC(=O)[C@H](CC(N)=O)NC(=O)[C@@H]4CCCN4C(=O)[C@H](CCCNC(=N)N)NC(=O)[C@H](CSSC[C@H](NC(=O)[C@@H](N)CC(=O)O)C(=O)N[C@@H](CC(C)C)C(=O)NCC(=O)N[C@@H](Cc4ccccc4)C(=O)N[C@@H](CCSC)C(=O)N[C@@H](CCCNC(=N)N)C(=O)N[C@@H](CCCCN)C(=O)N2)NC(=O)[C@H](CSSC[C@@H](C(=O)N[C@@H](CCCCN)C(=O)N[C@@H](Cc2ccc(O)cc2)C(=O)N[C@H](C(=O)N[C@@H](Cc2ccccc2)C(=O)O)C(C)C)NC(=O)[C@H](Cc2c[nH]c4ccccc24)NC(=O)[C@H](CCCCN)NC(=O)[C@H](Cc2cnc[nH]2)NC(=O)[C@H]([C@@H](C)O)NC(=O)[C@H](CCCNC(=N)N)NC(=O)[C@H](CO)NC3=O)NC(=O)[C@H](CCCCN)NC(=O)[C@H](CC(=O)O)NC(=O)[C@H](CC(N)=O)NC(=O)[C@H](CC(=O)O)NC(=O)[C@@H]2CCCN2C1=O (stereo in doubt) | > 10 µM | > 5 µM | –
CC[C@H](C)[C@@H]1NC(=O)[C@@H]2CSSC[C@@H]3NC(=O)[C@H](C(C)C)NC(=O)[C@H](CC(C)C)NC(=O)[C@H](CC(N)=O)NC(=O)[C@@H]4CCCN4C(=O)[C@H](CCCN/C(=N/C)NC)NC(=O)[C@H](CSSC[C@H](NC(=O)[C@@H](N)CC(=O)O)C(=O)N[C@@H](CC(C)C)C(=O)NCC(=O)N[C@@H](Cc4ccccc4)C(=O)N[C@@H](CCSC)C(=O)N[C@@H](CCCNC(=N)N)C(=O)N[C@@H](CCCCN)C(=O)N2)NC(=O)[C@H](CSSC[C@@H](C(=O)N[C@@H](CCCCN)C(=O)N[C@@H](Cc2ccc(O)cc2)C(=O)N[C@H](C(=O)N[C@@H](Cc2ccccc2)C(N)=O)C(C)C)NC(=O)[C@H](Cc2c[nH]c4ccccc24)NC(=O)[C@H](CCCCN)NC(=O)[C@H](Cc2cnc[nH]2)NC(=O)[C@H]([C@@H](C)O)NC(=O)[C@H](CCCNC(=N)N)NC(=O)[C@H](CO)NC3=O)NC(=O)[C@H](CCCCN)NC(=O)[C@H](CC(=O)O)NC(=O)[C@H](CC(N)=O)NC(=O)[C@H](CC(=O)O)NC(=O)[C@@H]2CCCN2C1=O | > 10 µM | > 5 µM | –
CC[C@H](C)[C@@H]1NC(=O)[C@@H]2CSSC[C@@H]3NC(=O)[C@H](C(C)C)NC(=O)[C@H](CC(C)C)NC(=O)[C@H](CC(N)=O)NC(=O)[C@@H]4CCCN4C(=O)[C@H](CCCCN(C)C)NC(=O)[C@H](CSSC[C@H](NC(=O)[C@@H](N)CC(=O)O)C(=O)N[C@@H](CC(C)C)C(=O)NCC(=O)N[C@@H](Cc4ccccc4)C(=O)N[C@@H](CCSC)C(=O)N[C@@H](CCCNC(=N)N)C(=O)N[C@@H](CCCCN)C(=O)N2)NC(=O)[C@H](CSSC[C@@H](C(=O)N[C@@H](CCCCN)C(=O)N[C@@H](Cc2ccc(O)cc2)C(=O)N[C@H](C(=O)N[C@@H](Cc2ccccc2)C(N)=O)C(C)C)NC(=O)[C@H](Cc2c[nH]c4ccccc24)NC(=O)[C@H](CCCCN)NC(=O)[C@H](Cc2cnc[nH]2)NC(=O)[C@H]([C@@H](C)O)NC(=O)[C@H](CCCNC(=N)N)NC(=O)[C@H](CO)NC3=O)NC(=O)[C@H](CCCCN)NC(=O)[C@H](CC(=O)O)NC(=O)[C@H](CC(N)=O)NC(=O)[C@H](CC(=O)O)NC(=O)[C@@H]2CCCN2C1=O (H-DCLGFMRKCIPDNDKCC[Lys(Me2)]PNLVCSRTHKWCKYVF-NH2; disulfide 2-17, 9-23, 16-30) | > 10 µM | > 5 µM | –
CC[C@H](C)[C@@H]1NC(=O)[C@@H]2CSSC[C@@H]3NC(=O)[C@H](C(C)C)NC(=O)[C@H](CC(C)C)NC(=O)[C@H](CC(N)=O)NC(=O)[C@@H]4CCCN4C(=O)[C@H](CCCNC(=N)N)NC(=O)[C@H](CSSC[C@H](NC(=O)[C@H](CC(=O)O)NC(C)=O)C(=O)N[C@@H](CC(C)C)C(=O)NCC(=O)N[C@@H](Cc4ccccc4)C(=O)N[C@@H](CCSC)C(=O)N[C@@H](CCCNC(=N)N)C(=O)N[C@@H](CCCCN)C(=O)N2)NC(=O)[C@H](CSSC[C@@H](C(=O)N[C@@H](CCCCN)C(=O)N[C@@H](Cc2ccc(O)cc2)C(=O)N[C@H](C(=O)N[C@@H](Cc2ccccc2)C(N)=O)C(C)C)NC(=O)[C@H](Cc2c[nH]c4ccccc24)NC(=O)[C@H](CCCCN)NC(=O)[C@H](Cc2cnc[nH]2)NC(=O)[C@H]([C@@H](C)O)NC(=O)[C@H](CCCNC(=N)N)NC(=O)[C@H](CO)NC3=O)NC(=O)[C@H](CCCCN)NC(=O)[C@H](CC(=O)O)NC(=O)[C@H](CC(N)=O)NC(=O)[C@H](CC(=O)O)NC(=O)[C@@H]2CCCN2C1=O | > 10 µM | > 5 µM | –
CC[C@H](C)[C@@H]1NC(=O)[C@H]2CSSC[C@H]3NC(=O)[C@H](C(C)C)NC(=O)[C@H](CC(C)C)NC(=O)[C@H](CC(N)=O)NC(=O)[C@@H]4CCCN4C(=O)[C@H](CCCNC(=N)N)NC(=O)[C@H](CSSC[C@H](NC(=O)[C@@H](N)CC(=O)O)C(=O)N[C@@H](CC(C)C)C(=O)NCC(=O)N[C@@H](Cc4ccccc4)C(=O)N[C@@H](CCSC)C(=O)N[C@@H](CCCNC(=N)N)C(=O)N[C@@H](CCCCN)C(=O)N2)NC(=O)[C@@H](CSSC[C@@H](C(=O)N[C@@H](CCCCN)C(=O)N[C@@H](Cc2ccc(O)cc2)C(=O)N[C@H](C(=O)N[C@@H](Cc2ccccc2)C(N)=O)C(C)C)NC(=O)[C@H](Cc2c[nH]c4ccccc24)NC(=O)[C@H](CCCCN)NC(=O)[C@H](C)NC(=O)[C@H]([C@@H](C)O)NC(=O)[C@H](CCCNC(=N)N)NC(=O)[C@H](CO)NC3=O)NC(=O)[C@H](CCCCN)NC(=O)[C@H](CC(=O)O)NC(=O)[C@H](CC(N)=O)NC(=O)[C@H](CC(=O)O)NC(=O)[C@@H]2CCCN2C1=O | – | > 5 µM | 0.97 µM
CC[C@H](C)[C@@H]1NC(=O)[C@@H]2CSSC[C@@H]3NC(=O)[C@H](C(C)C)NC(=O)[C@H](CC(C)C)NC(=O)[C@H](CC(N)=O)NC(=O)[C@@H]4CCCN4C(=O)[C@H](CCCNC(=N)N)NC(=O)[C@H](CSSC[C@H](NC(=O)[C@@H](N)CC(=O)O)C(=O)N[C@@H](CC(C)C)C(=O)NCC(=O)N[C@@H](CCC(=O)O)C(=O)N[C@@H](CCSC)C(=O)N[C@@H](CCCNC(=N)N)C(=O)N[C@@H](CCCCN)C(=O)N2)NC(=O)[C@H](CSSC[C@@H](C(=O)N[C@@H](CCCCN)C(=O)N[C@@H](Cc2ccc(O)cc2)C(=O)N[C@H](C(=O)N[C@@H](Cc2ccccc2)C(N)=O)C(C)C)NC(=O)[C@H](Cc2c[nH]c4ccccc24)NC(=O)[C@H](CCCCN)NC(=O)[C@H](Cc2cnc[nH]2)NC(=O)[C@H]([C@@H](C)O)NC(=O)[C@H](CCCNC(=N)N)NC(=O)[C@H](CO)NC3=O)NC(=O)[C@H](CCCCN)NC(=O)[C@H](CC(=O)O)NC(=O)[C@H](CC(N)=O)NC(=O)[C@H](CC(=O)O)NC(=O)[C@@H]2CCCN2C1=O (H-DCLGEMRKCIPDNDKCCRPNLVCSRTHKWCKYVF-NH2; disulfide 2-17, 9-23, 16-30) | – | > 5 µM | > 5 µM
CC[C@H](C)[C@@H]1NC(=O)[C@@H]2CSSC[C@@H]3NC(=O)[C@H](C(C)C)NC(=O)[C@H](CC(C)C)NC(=O)[C@H](CC(N)=O)NC(=O)[C@@H]4CCCN4C(=O)[C@H](CCCNC(=N)N)NC(=O)[C@H](CSSC[C@H](NC(=O)[C@@H](N)CC(=O)O)C(=O)N[C@@H](CC(C)C)C(=O)NCC(=O)N[C@@H](Cc4ccccc4)C(=O)N[C@@H](CCSC)C(=O)N[C@@H](CCCCN)C(=O)N[C@@H](CCCCN)C(=O)N2)NC(=O)[C@H](CSSC[C@@H](C(=O)N[C@@H](CCCCN)C(=O)N[C@@H](Cc2ccc(O)cc2)C(=O)N[C@H](C(=O)N[C@@H](Cc2ccccc2)C(N)=O)C(C)C)NC(=O)[C@H](Cc2c[nH]c4ccccc24)NC(=O)[C@H](CCCCN)NC(=O)[C@H](Cc2c[nH]cn2)NC(=O)[C@H]([C@@H](C)O)NC(=O)[C@H](CCCNC(=N)N)NC(=O)[C@H](CO)NC3=O)NC(=O)[C@H](CCCCN)NC(=O)[C@H](CC(=O)O)NC(=O)[C@H](CC(N)=O)NC(=O)[C@H](CC(=O)O)NC(=O)[C@@H]2CCCN2C1=O (H-DCLGFMKKCIPDNDKCCRPNLVCSRTHKWCKYVF-NH2; disulfide 2-17, 9-23, 16-30) | – | > 5 µM | 0.54 µM
CC[C@H](C)[C@@H]1NC(=O)[C@@H]2CSSC[C@@H]3NC(=O)[C@H](C(C)C)NC(=O)[C@H](CC(C)C)NC(=O)[C@H](CC(N)=O)NC(=O)[C@@H]4CCCN4C(=O)[C@H](CCCNC(=N)N)NC(=O)[C@H](CSSC[C@H](NC(=O)[C@@H](N)CC(=O)O)C(=O)N[C@@H](CC(C)C)C(=O)NCC(=O)N[C@@H](Cc4ccccc4)C(=O)N[C@@H](CCSC)C(=O)N[C@@H](CCCNC(=N)N)C(=O)N[C@@H](CCCCN)C(=O)N2)NC(=O)[C@H](CSSC[C@@H](C(=O)N[C@@H](CCCCN)C(=O)N[C@@H](Cc2ccc(O)cc2)C(=O)N[C@H](C(=O)N[C@@H](CCCNC(=N)N)C(N)=O)C(C)C)NC(=O)[C@H](Cc2c[nH]c4ccccc24)NC(=O)[C@H](CCCCN)NC(=O)[C@H](Cc2cnc[nH]2)NC(=O)[C@H]([C@@H](C)O)NC(=O)[C@H](CCCNC(=N)N)NC(=O)[C@H](CO)NC3=O)NC(=O)[C@H](CCCCN)NC(=O)[C@H](CC(=O)O)NC(=O)[C@H](CC(N)=O)NC(=O)[C@H](CC(=O)O)NC(=O)[C@@H]2CCCN2C1=O (H-DCLGFMRKCIPDNDKCCRPNLVCSRTHKWCKYVR-NH2; disulfide 2-17, 9-23, 16-30) | – | > 5 µM | 2.35 µM
